# Measured values from ChEMBL document CHEMBL4825713, “Promising Non-cytotoxic Monosubstituted Chalcones to Target Monoamine Oxidase-B” (ACS Med Chem Lett, 2021).
# Columns and labels:
# [1] = target: T1, Amine oxidase [flavin-containing] B (Homo sapiens, UniProt P27338); assay: Competitive inhibition of recombinant human MAO-B expressed in baculovirus infected BTI cells using varying concentration of kynuramine as substrate at 5 to 40 nM by Lineweaver-burk plot analysis; conditions: dose 5-40 nM
# T1 sequence (P27338 whole entry): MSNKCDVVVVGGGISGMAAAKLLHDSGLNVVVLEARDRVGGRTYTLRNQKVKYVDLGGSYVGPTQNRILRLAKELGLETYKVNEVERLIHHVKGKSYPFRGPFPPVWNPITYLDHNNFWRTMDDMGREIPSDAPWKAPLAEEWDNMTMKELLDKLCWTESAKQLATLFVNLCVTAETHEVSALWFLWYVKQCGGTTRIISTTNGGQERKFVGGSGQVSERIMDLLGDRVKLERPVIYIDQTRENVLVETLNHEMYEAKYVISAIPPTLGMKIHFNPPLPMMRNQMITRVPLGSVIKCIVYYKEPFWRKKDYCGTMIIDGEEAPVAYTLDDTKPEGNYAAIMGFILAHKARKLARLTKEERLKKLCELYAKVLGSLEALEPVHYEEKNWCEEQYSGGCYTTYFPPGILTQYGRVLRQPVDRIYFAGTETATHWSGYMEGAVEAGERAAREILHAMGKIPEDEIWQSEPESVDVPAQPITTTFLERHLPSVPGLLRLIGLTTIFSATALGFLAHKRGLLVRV
# Summary of the method: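 Initial velocities of human recombinant MAO-B measured at varied kynuramine concentrations, without inhibitor and with inhibitor at 5–40 nM. Data plotted as Lineweaver–Burk double reciprocals (1/v0 vs 1/[S]). Inhibition mode assigned from which intercept changes, x-intercept (−1/Km) versus y-intercept (1/Vmax). Mean ± SD of three independent experiments.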
# [2] = target: T1, Amine oxidase [flavin-containing] B; assay: Reversible inhibition of recombinant human MAO-B using kynuramine as substrate at 4 times Ki incubated for 20 mins
inhibition (INH) [1],inhibition (INH) [2],Compound
Active,Active,O=C(/C=C/c1ccccc1)c1cccc(C(F)(F)F)c1
–,Active,O=C(/C=C/c1ccccc1)c1ccc(C(F)(F)F)cc1
–,Active,O=C(/C=C/c1ccccc1[N+](=O)[O-])c1ccccc1
